MPTP block = blocks calcium-induced mitochondrial swelling; isolated mouse mitochondria, Ca2+ swelling absorbance, 30 min; inhibition, % at 10 µM; 360,000 tested, 1.4% active; AID 602449;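 active = inhibition of 50% or more, scaled per plate between neutral and stimulator controls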;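 also: 0% = DMSO wells given calcium and 100% = 1 mM EGTA wells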
OX1R antag-1 = blocks the human orexin 1 receptor | CHO/OX1R cells, Fluo-8 calcium fluorescence, orexin A | inhibition, % at 5 µM | 330,000 tested, 0.43% active | AID 434989;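 active = inhibition above its plate's threshold, mean inhibition of all tested compounds on the plate plus 3 SD, cut at about 37% in these data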;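 also: 0% = orexin A challenge wells and 100% = SB-334867-A antagonist wells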
Target sequence (O43613 whole entry, looked up): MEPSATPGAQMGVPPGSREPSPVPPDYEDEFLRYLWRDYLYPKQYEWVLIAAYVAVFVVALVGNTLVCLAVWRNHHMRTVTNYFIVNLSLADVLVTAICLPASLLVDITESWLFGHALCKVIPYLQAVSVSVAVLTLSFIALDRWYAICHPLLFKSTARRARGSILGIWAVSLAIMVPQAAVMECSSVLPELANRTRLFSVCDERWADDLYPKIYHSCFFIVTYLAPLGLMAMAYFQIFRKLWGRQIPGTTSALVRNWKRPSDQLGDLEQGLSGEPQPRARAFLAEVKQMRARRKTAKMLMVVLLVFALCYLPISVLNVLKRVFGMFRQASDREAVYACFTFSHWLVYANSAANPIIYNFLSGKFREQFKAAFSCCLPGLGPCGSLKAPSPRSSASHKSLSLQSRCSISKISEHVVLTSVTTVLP
CHO parental Ca = signal in parental CHO cells, OX1R antagonist counter-screen; parental CHO-K1, ATP-induced calcium, Fluo-8 fluorescence; AID 463079; inhibition, % at 5.6 µM; 330,000 tested, 0.63% active;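 active = inhibition above that plate's mean sample inhibition plus 3 SD, cut at about 26% in these data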;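 also: 0% = ATP-challenged DMSO wells and 100% = DMSO wells without ATP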
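Assay system: parental CHO cells; Read-out basis: percent inhibition of ATP-evoked calcium rise, normalized to controls; Benchmarks: ATP and no-ATP DMSO wells; Compound dosing: single nominal dose of 5.6 µM per compound; Signal: Fluo-8 calcium dye fluorescence; Also added: ATP as calcium-mobilizing challenge; Repeats: singlicate.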
GPR7 antagonist = antagonists of human GPR7 (neuropeptides B/W receptor 1); P48145; GPR7-expressing cells, fluorescence antagonist assay; inhibition, % at 4.4 µM; 290,000 tested, 1.1% active; AID 1861; in the data active = inhibition above about 16%, passing the limit was not always enough;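 also: cells stimulated with the agonist NPW; 0% = agonist with vehicle and 100% = vehicle without agonist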
OX1R antag-2 = OX1R (human) antagonism; O43613; OX1R-expressing cells, FRET antagonist read-out; inhibition, % at 6.6 µM; 330,000 tested, 1.8% active; in the data active = inhibition mostly above about 38%, no sharp cut-off; inactive = mostly below about 40%;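 also: 0% = agonist challenge alone and 100% = reference antagonist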
OX1R HTRF conf = OX1R (human) antagonism, HTRF confirmed. AID 492964. 1,800 tested, 49% active. OX1R-expressing cells, HTRF antagonist assay. inhibition, % at 6.6 µM. shares compounds with OX1R antag-2; in the data active = inhibition above about 55%;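 also: CHO cells expressing OX1R stimulated with orexin A at about EC80; 0% = agonist challenge alone and 100% = reference antagonist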
CHO-K1 HTRF cnt = counter-screen: parental CHO-K1 HTRF response; inhibition, % at 6.6 µM; shares compounds with OX1R antag-2; 1,800 tested, 48% active; parental CHO-K1 cells, HTRF counterscreen; in the data active = inhibition above about 17%;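 also: 0% = agonist challenge with vehicle and 100% = vehicle alone without agonist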
Active calls of the source: *. This is a sample that favours compounds with a hit; in the whole collection about 3.8% have one here.

COc1cc(/C=N/NC(=O)c2sc(N)c(C#N)c2C)cc(Br)c1O was read as MPTP block -1, OX1R antag-1 -18, CHO parental Ca -12, GPR7 antagonist 0, OX1R antag-2 82*, OX1R HTRF conf 30 and CHO-K1 HTRF cnt -5.
NC(=Nc1nc(-c2ccccn2)cc2ccccc12)c1ccccn1 was read as MPTP block 1.
Screening COc1ccc([C@@H]2CC=C(C(=O)O)[C@H](c3ccccc3)N2S(=O)(=O)c2ccccc2C)cc1 returned MPTP block -2, OX1R antag-1 -29, CHO parental Ca -25, OX1R antag-2 78*, OX1R HTRF conf 55* and CHO-K1 HTRF cnt -3.
`c1cncc(-c2nnc(-c3cccnc3)nn2)c1` gave MPTP block 2, OX1R antag-1 -2, CHO parental Ca -6, GPR7 antagonist 1, OX1R antag-2 88*, OX1R HTRF conf 39 and CHO-K1 HTRF cnt 28*.
Screening CCOc1ccc(NC(=O)CN2CCCC2c2cccs2)cc1S(=O)(=O)N1CCCCC1 (configuration not stated) returned MPTP block -1, OX1R antag-1 -2, CHO parental Ca -16 and OX1R antag-2 3.
CCc1ccccc1NC(=O)c1cc(=O)c2ccccc2o1 was read as MPTP block 0, OX1R antag-1 -12, CHO parental Ca -21, GPR7 antagonist -12 and OX1R antag-2 33.
CCOC(=O)C1=C(CC)Nc2ccccc2N/C1=N\S(=O)(=O)c1ccc2ccccc2c1 was read as MPTP block 7, OX1R antag-1 -20, CHO parental Ca -5, GPR7 antagonist 11 and OX1R antag-2 10.
For Cc1c(NC(=O)c2ccc(-c3ccc([N+](=O)[O-])cc3Cl)o2)c(=O)n(-c2ccccc2)n1C the results were MPTP block 0, OX1R antag-1 -24, CHO parental Ca -20, GPR7 antagonist -6 and OX1R antag-2 63.
Screening Cc1cc(C)c2nc(N3CCN(C(=O)c4ccco4)CC3)sc2c1 returned MPTP block -1, OX1R antag-1 -23, CHO parental Ca -14, OX1R antag-2 82*, OX1R HTRF conf 22 and CHO-K1 HTRF cnt 5.
O=C(O)CCC(C(=O)O)n1c(O)c(C2=c3ccccc3=NC2=O)sc1=S (configuration not stated) was read as MPTP block 1, OX1R antag-1 0, CHO parental Ca 0, GPR7 antagonist -12, OX1R antag-2 150*, OX1R HTRF conf 68* and CHO-K1 HTRF cnt 105*.
`COc1cc2nc(/C=C/c3cc(OC)c(OC)c(OC)c3)sc2cc1SC` gave MPTP block 1, OX1R antag-1 24, CHO parental Ca -39, GPR7 antagonist -8, OX1R antag-2 79*, OX1R HTRF conf 84* and CHO-K1 HTRF cnt 10.
For CCN(CC(=O)Nc1ccc(NC(C)=O)cc1)C(=O)c1cccc(N2C(=O)c3ccccc3C2=O)c1 the results were MPTP block 2.
Screening CNC(=O)c1cc2c(=O)n3cc(C)ccc3nc2n(C(C)C)c1=N returned MPTP block 2, OX1R antag-1 -21, CHO parental Ca 7, GPR7 antagonist -10, OX1R antag-2 145*, OX1R HTRF conf 52 and CHO-K1 HTRF cnt 71*.
CCOc1ccccc1/C=C/C(=O)N1CCN(C(=O)c2ccco2)CC1 was read as MPTP block 0, OX1R antag-1 -24, CHO parental Ca -22 and OX1R antag-2 5.
For CC(C)[C@H](NC(=O)OC(C)(C)C)c1cc(C(=O)NC2CC2)c(N)s1 the results were MPTP block 0.
CC(=O)c1ccc(Nc2ccc([N+](=O)[O-])c3nonc23)cc1 was read as MPTP block 8, OX1R antag-1 0, CHO parental Ca 20, GPR7 antagonist -9, OX1R antag-2 78*, OX1R HTRF conf 41 and CHO-K1 HTRF cnt 39*.
`COc1ccc(CNC(=O)COC(=O)/C=C/c2cccs2)cc1` gave MPTP block -1, OX1R antag-1 -27, CHO parental Ca -14, GPR7 antagonist 4 and OX1R antag-2 8.
For O=[N+]([O-])c1cc([N+](=O)[O-])c(N2CCCCCC2)cc1NCCO the results were MPTP block 1, OX1R antag-1 -15, CHO parental Ca -7, GPR7 antagonist -4 and OX1R antag-2 11.
For CCC(=O)OCCNc1cc(Sc2nccn2C)c2nonc2c1[N+](=O)[O-] the results were MPTP block 0, OX1R antag-1 34, CHO parental Ca 30, GPR7 antagonist 8, OX1R antag-2 122*, OX1R HTRF conf 63* and CHO-K1 HTRF cnt 90*.
For COc1ccc(CNC(=S)NC2CCCC2)cc1 the results were MPTP block -2, OX1R antag-1 -2, CHO parental Ca -8, GPR7 antagonist -2 and OX1R antag-2 17.
`COc1ccc2c(c1)O/C(=C\c1sccc1C)C2=O` gave MPTP block -2, OX1R antag-1 -12, CHO parental Ca -19, GPR7 antagonist -11, OX1R antag-2 81*, OX1R HTRF conf 25 and CHO-K1 HTRF cnt -5.
COc1ccc(-n2nc([N+](=O)[O-])c(=NCCc3ccc(OC)c(OC)c3)n2O)cc1 was read as MPTP block 8, OX1R antag-1 -9, CHO parental Ca 1, GPR7 antagonist -2, OX1R antag-2 84*, OX1R HTRF conf 46 and CHO-K1 HTRF cnt 54*.
Screening COc1ccc(-c2ccc(N)[n+](CCCC(=O)O)n2)cc1 returned MPTP block 0, OX1R antag-1 -4, CHO parental Ca -8 and OX1R antag-2 41.
N#Cc1cc([N+](=O)[O-])ccc1NC(=O)COC(=O)C1CC2CCCC(C1)C2=O (configuration not stated) was read as MPTP block 0, OX1R antag-1 -20, CHO parental Ca -3, OX1R antag-2 88*, OX1R HTRF conf 33 and CHO-K1 HTRF cnt 43*.
`COc1cccc(/C=C2\Oc3ccc(O)cc3C2=O)c1O` gave MPTP block 3, OX1R antag-1 25, CHO parental Ca -7, GPR7 antagonist 8, OX1R antag-2 95*, OX1R HTRF conf 93* and CHO-K1 HTRF cnt 16.
For COc1ccc2nc(/C(C#N)=C\c3ccc(Oc4ccc([N+](=O)[O-])cn4)cc3)[nH]c2c1 the results were MPTP block 11, OX1R antag-1 -1, CHO parental Ca -5, GPR7 antagonist -6 and OX1R antag-2 27.
For Cc1c(NC(=O)c2c(N)sc3c2CCCC3)c(=O)n(-c2ccccc2)n1C the results were MPTP block 0, OX1R antag-1 -24, CHO parental Ca -5, GPR7 antagonist -13 and OX1R antag-2 -7.

Screening results: PubChem BioAssay, several laboratories
